From ChEMBL document CHEMBL4819017 (Eur J Med Chem, 2021)
pEC50, pIC50: −log10 of the molar value.

How the values were obtained:
Homo sapiens [1] = species on record: Homo sapiens; assay: Selectivity ratio of Ki for human p110gamma to Ki for human p110alpha/p85alpha using PIP2 as substrate in presence of ATP
Summary of the method: (§1)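 Ki from a PI3-kinase HTRF assay run per manufacturer. Enzyme levels: p110α/p85α and p110δ/p85α 100 pM, p110β/p85α 500 pM, p110γ 4 nM. ATP at 50× KM: 200 μM (α, δ), 250 μM (β), 100 μM (γ). PIP2 10 μM. Activity normalized to no-compound control. Ratio is the isoform Ki over the α Ki.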

MCF7 = assay: Growth inhibition of human MCF7 cells harboring mutated p110alpha measured after 72 hrs by Cell titre Glo-luminiscence cell viability assay; type: functional
Summary of the method: (§2)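 Cells harvested just before confluency and seeded at 4,000 cells/well, then left 24 h before dosing. Serial dilutions from 10 mM DMSO stocks, final DMSO ≤0.5%, each concentration in duplicate.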

SK-OV-3 = assay: Growth inhibition of human SK-OV-3 cells harboring mutated p110alpha measured after 72 hrs by Cell titre Glo-luminiscence cell viability assay; type: functional; summary of the method: as §2
Cytochrome P450 1A2 = biological target: T1, Cytochrome P450 1A2 (Homo sapiens, UniProt P05177); assay: Inhibition of CYP1A2 (unknown origin) using Luciferin-ME as substrate at 10 uM preincubated with enzyme and substrate for 5 mins followed by addition of NADPH regeneration system and measured after 60 mins by luminescence method; type: ADME
T1 sequence (P05177 whole entry): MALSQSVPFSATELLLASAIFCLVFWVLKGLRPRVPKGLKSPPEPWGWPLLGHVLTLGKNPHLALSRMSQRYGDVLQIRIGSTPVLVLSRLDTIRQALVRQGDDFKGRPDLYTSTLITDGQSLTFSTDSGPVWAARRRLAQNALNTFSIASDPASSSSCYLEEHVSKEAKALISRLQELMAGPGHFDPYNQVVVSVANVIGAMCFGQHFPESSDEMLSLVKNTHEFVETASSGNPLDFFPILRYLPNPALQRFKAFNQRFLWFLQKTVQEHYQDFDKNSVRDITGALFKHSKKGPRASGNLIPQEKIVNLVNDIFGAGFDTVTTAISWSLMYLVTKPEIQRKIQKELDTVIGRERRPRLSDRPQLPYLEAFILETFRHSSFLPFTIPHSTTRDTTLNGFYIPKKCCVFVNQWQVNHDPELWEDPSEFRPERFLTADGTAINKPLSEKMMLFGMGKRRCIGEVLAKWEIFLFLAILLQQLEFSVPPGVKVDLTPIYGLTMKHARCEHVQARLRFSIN
Summary of the method: (§3)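 P450-Glo luminescence assays with these substrates: Luciferin-ME (CYP1A2), Luciferin-PPXE (CYP3A4), Luciferin-H (CYP2C9), LuciferinH-EG (CYP2C19), Luciferin-ME-EG (CYP2D6). Compounds run in 1/3 serial dilutions from 10 µM in 0.5% DMSO with enzyme and substrate. After 5 min preincubation, NADPH regeneration reagent added; 60 min at 37 °C, then detection reagent for 30 min. Background subtracted.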

[2] = Half life in BALB/c mouse at 10 mg/kg, po measured for 8 hrs; type: ADME, organism-based; settings: in vivo
Summary of the method: (§4)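 BALB/c mice dosed I.V. or P.O. at the stated dose; plasma levels followed for 8 h. Parameters from noncompartmental analysis: AUC (h.ng/ml), T1/2 (h), Cl (L/h/Kg), Vd (L/Kg), Cmax (ng/ml), Tmax (h).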

[3] = Metabolic stability in mouse liver microsomes assessed as parent compound remaining in presence of NADPH regenerating system at 0.5 uM measured after 15 mins by LC-MS/MS analysis; type: ADME, Microsome; settings: read-out: Stabilty
Summary of the method: (§5)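 Human, mouse or rat liver microsomes at 0.5 mg/ml protein with compound at 0.5 µM and NADPH-regenerating system, 37 °C with shaking. Control wells contain 0.1 M potassium phosphate instead of the regenerating system. Reaction stopped with acetonitrile/0.1% formic acid, centrifuged, supernatant analyzed by LC-MS/MS. Result is percent parent compound remaining.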

[4] = Inhibition of PI3K/mTOR in human MCF7 cells assessed as reduction of AKT phosphorylation at Ser473 residue measured after 3 hrs by western blot assay; type: cell-based; settings: MCF7, 3 h
Summary of the method: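 MCF7 cells treated for 3 h across a dose range, washed and lysed with phosphatase and protease inhibitors. Lysates run on 10% SDS-PAGE and blotted, antibodies incubated overnight at 4 °C.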

Homo sapiens [5] = species on record: Homo sapiens; assay: Selectivity ratio of Ki for human p110delta/p85alpha to Ki for human p110alpha/p85alpha using PIP2 as substrate in presence of ATP; summary of the method: as §1
[6] = Plasma concentration in BALB/c mouse at 10 mg/kg, po measured for 8 hrs; type: ADME, organism-based
Summary of the method: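 Dosing in BALB-C mice intravenously or orally, with plasma sampled over 8 h. Parameters (AUC, T1/2, Cl, Vd, Cmax, Tmax) come from a noncompartmental model. Units: AUC h.ng/ml, Vd L/Kg, Cmax ng/ml, Tmax h.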

Cytochrome P450 2C9 = Cytochrome P450 2C9 (Homo sapiens, UniProt P11712); assay: Inhibition of CYP2C9 (unknown origin) using Luciferin-H as substrate at 10 uM preincubated with enzyme and substrate for 5 mins followed by addition of NADPH regeneration system and measured after 60 mins by luminescence method; type: ADME; summary of the method: as §3
[7] = Cmax in BALB/c mouse at 10 mg/kg, po measured for 8 hrs; type: ADME, organism-based; parameters: route oral, dose 10 mg/kg, time 8 hrs; settings: in vivo; summary of the method: as §4
[8] = Inhibition of PI3K/mTOR in human U2OS cells assessed as inhibition of AKT1 phosphorylation at Ser473 residue by C-ELISA; type: cell-based
Summary of the method: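 U2OS osteosarcoma cells grown in 0.1% FBS and serum-stimulated. Endogenous phospho-AKT1 Ser473 quantified by cell-based ELISA with chemiluminescent substrate. Signal plotted against inhibitor concentration and fitted to a sigmoid dose-response curve.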

Cytochrome P450 3A4 = Cytochrome P450 3A4 (Homo sapiens, UniProt P08684); assay: Inhibition of CYP3A4 (unknown origin) using Luciferin-PPXE as substrate at 10 uM preincubated with enzyme and substrate for 5 mins followed by addition of NADPH regeneration system and measured after 60 mins by luminescence method; type: ADME; summary of the method: as §3
[9] = biological target: Serine/threonine-protein kinase mTOR (Homo sapiens, UniProt P42345); assay: Inhibition of recombinant human GST tagged mTOR (1360 to 2549 residues) expressed in baculovirus expression system measured by LanthaScreen assay
Summary of the method: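 mTOR inhibition measured by LanthaScreen assay; IC50 values average two independent experiments.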

Cytochrome P450 2D6 = Cytochrome P450 2D6 (Homo sapiens, UniProt P10635); assay: Inhibition of CYP2D6 (unknown origin) using Luciferin-ME-EG as substrate at 10 uM preincubated with enzyme and substrate for 5 mins followed by addition of NADPH regeneration system and measured after 60 mins by luminescence method; type: ADME; summary of the method: as §3
[10] = AUC (infinity) in BALB/c mouse at 5 mg/kg, iv measured for 8 hrs; type: ADME, organism-based; parameters: route intravenous, dose 5 mg/kg, time 8 hrs; settings: in vivo; summary of the method: as §4
[11] = Metabolic stability in human liver microsomes assessed as parent compound remaining in presence of NADPH regenerating system at 0.5 uM measured after 15 mins by LC-MS/MS analysis; type: ADME, Microsome; settings: read-out: Stabilty; summary of the method: as §5
[12] = Oral bioavailability in BALB/c mouse at 10 mg/kg measured for 8 hrs; type: ADME, organism-based; settings: in vivo; summary of the method: as §4

Cytochrome P450 3A4, sequence (P08684 whole entry, the tested form may be a part): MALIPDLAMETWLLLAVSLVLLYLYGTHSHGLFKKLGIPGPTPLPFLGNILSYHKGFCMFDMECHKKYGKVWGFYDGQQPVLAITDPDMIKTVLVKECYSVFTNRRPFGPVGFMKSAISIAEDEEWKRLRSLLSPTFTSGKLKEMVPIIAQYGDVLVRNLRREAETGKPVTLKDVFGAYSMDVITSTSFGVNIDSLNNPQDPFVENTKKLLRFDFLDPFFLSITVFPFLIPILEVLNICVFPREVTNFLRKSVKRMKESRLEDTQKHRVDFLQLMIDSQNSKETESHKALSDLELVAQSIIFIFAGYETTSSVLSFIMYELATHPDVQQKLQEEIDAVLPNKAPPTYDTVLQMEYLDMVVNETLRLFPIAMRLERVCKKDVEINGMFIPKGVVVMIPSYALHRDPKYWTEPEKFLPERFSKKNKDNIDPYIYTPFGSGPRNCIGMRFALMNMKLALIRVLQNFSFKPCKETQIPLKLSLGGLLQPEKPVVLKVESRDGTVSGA
Cytochrome P450 2C9, sequence (P11712 whole entry): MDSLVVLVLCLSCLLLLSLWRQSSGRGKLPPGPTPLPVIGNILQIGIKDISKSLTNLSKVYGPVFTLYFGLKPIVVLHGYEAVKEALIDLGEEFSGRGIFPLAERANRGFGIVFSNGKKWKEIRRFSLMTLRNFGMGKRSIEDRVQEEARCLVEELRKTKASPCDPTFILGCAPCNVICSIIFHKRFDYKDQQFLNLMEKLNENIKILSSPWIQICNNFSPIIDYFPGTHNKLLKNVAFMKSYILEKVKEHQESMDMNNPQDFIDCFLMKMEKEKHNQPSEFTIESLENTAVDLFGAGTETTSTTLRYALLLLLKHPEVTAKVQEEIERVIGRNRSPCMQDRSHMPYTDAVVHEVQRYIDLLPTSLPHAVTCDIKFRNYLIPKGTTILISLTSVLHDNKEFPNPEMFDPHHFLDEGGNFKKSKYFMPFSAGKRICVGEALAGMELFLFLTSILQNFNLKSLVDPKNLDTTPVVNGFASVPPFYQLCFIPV
Cytochrome P450 2D6, sequence (P10635 whole entry): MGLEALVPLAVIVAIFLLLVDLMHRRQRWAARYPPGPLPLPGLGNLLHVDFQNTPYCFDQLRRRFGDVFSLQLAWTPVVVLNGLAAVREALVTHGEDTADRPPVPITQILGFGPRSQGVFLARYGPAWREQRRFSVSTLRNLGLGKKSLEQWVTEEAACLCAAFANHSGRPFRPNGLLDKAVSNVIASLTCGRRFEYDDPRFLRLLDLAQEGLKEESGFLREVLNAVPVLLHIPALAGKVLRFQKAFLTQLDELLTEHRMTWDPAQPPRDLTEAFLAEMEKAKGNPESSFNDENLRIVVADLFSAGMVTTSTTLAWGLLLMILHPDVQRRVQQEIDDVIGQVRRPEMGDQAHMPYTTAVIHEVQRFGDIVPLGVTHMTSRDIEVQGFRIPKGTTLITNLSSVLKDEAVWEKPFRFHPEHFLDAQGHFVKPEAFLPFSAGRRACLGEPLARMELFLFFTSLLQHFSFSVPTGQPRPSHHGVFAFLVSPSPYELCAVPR

COc1ncc2cc1NS(=O)(=O)c1cccc(c1)C(=O)NCc1cncc(c1)-c1cnc3ccc-2cn13
Selectivity ratio (Homo sapiens [1]): 6.3
GI50 (MCF7): 7 nM
GI50 (SK-OV-3): 18.9 nM
pIC50 (Cytochrome P450 1A2): < 4.52
half-life [2]: 5.22 h
remaining at 0.25 h, 0.5 µM [3]: 97%
pEC50 [4]: 9.34
Selectivity ratio (Homo sapiens [5]): 0.4
concentration at 8 h [6]: 202 ng/mL
pIC50 (Cytochrome P450 2C9): < 4.52
Cmax [7]: 1570 ng/mL
pEC50 [8]: 9.77
pIC50 (Cytochrome P450 3A4): < 4.52
pIC50 [9]: 8.48
pIC50 (Cytochrome P450 2D6): < 4.52
AUC(0-inf) [10]: 2640 ng·h/mL
remaining at 0.25 h, 0.5 µM [11]: 100%
bioavailability [12]: 84.6%
